In ChEMBL document CHEMBL1138789, “HCV NS5b RNA-dependent RNA polymerase inhibitors: from alpha,gamma-diketoacids to 4,5-dihydroxypyrimidine- or 3-methyl-5-hydroxypyrimidinonecarboxylic acids. Design and synthesis” (J Med Chem, 2004) one finds IC50 and Activity data, which are given here for 10 molecules.

Assay [1] deals with T1, RNA-directed RNA polymerase (Hepacivirus hominis, UniProt O39930). The assay is described as follows: Inhibitory concentration required to inhibit HCV RNA dependent RNA polymerase Nonstructural protein 5B in the presence of Mg2+ is determined.
T1 sequence (O39930 whole entry): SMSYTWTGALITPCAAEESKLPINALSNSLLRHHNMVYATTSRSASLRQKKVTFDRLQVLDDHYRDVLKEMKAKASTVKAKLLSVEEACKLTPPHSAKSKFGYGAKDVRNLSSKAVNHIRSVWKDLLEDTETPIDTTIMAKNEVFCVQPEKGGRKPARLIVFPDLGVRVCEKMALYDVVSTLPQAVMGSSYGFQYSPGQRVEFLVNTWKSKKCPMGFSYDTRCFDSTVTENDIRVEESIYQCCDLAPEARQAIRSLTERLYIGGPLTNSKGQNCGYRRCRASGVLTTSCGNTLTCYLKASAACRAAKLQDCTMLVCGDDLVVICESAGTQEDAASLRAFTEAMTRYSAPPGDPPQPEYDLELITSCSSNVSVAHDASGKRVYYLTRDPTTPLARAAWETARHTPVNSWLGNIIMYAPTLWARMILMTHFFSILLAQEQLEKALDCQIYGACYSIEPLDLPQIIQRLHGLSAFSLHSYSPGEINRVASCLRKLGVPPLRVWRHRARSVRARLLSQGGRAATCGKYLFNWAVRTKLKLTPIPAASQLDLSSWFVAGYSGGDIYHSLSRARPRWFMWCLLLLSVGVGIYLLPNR
Assay [2] concerns the target T1, RNA-directed RNA polymerase. Nature of the assay: Inhibitory concentration required to inhibit HCV RNA dependent RNA polymerase Nonstructural protein 5B in the presence of Mn2+ is determined.
For assay [3], the target named is Human immunodeficiency virus type 1 integrase (Human immunodeficiency virus 1, UniProt Q7ZJM1). Nature of the assay: Inhibitory concentration required to inhibit HIV-integrase is determined.
Human immunodeficiency virus type 1 integrase, sequence (Q7ZJM1 whole entry): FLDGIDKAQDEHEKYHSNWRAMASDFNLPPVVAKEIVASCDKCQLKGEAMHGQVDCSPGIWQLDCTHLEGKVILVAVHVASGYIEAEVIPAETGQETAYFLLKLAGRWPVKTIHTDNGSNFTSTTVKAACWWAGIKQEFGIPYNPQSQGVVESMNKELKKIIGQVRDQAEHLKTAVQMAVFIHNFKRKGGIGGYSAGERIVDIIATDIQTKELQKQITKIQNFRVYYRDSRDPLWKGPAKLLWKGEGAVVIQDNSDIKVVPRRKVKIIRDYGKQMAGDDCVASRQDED
The target in another assay is DNA polymerase I (Escherichia coli, UniProt P00582). Nature of the assay: Inhibitory concentration required to inhibit Klenow DNA-dependent DNA polymerase.
DNA polymerase I, sequence (P00582 whole entry): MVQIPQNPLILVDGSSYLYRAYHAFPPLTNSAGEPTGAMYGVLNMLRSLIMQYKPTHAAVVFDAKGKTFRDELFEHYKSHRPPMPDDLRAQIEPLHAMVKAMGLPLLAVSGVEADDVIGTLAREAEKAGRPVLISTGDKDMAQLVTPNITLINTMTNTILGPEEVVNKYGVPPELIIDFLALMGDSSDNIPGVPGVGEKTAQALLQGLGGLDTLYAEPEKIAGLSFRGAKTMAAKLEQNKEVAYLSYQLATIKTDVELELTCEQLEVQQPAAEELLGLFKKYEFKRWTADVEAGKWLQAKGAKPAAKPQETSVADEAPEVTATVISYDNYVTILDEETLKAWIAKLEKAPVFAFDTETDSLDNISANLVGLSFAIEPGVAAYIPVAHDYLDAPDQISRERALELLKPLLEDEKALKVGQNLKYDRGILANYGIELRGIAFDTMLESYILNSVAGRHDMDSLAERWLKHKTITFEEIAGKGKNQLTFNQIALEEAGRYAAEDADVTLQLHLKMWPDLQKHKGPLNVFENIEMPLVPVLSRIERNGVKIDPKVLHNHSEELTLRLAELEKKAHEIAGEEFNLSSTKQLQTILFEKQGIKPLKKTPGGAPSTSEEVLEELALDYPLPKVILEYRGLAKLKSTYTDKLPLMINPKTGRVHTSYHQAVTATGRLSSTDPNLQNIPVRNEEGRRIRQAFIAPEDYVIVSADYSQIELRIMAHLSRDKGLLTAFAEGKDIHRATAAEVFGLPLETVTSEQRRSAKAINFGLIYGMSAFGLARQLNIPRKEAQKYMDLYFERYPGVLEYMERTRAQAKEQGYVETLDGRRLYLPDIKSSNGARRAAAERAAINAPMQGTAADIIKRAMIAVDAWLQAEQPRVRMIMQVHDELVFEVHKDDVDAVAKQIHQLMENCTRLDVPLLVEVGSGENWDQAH
Assay [4] has as its target Human immunodeficiency virus type 1 reverse transcriptase (Human immunodeficiency virus 1, UniProt Q72547). Nature of the assay: Inhibitory concentration required to inhibit HIV-RT is determined.
The species entered for assay [5] is Rattus norvegicus. The assay is described as follows: Concentration required for irreversible binding to rat liver microsomes in presence of NADPH without GSH. The assay is classed as functional. In outline:
(§1)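 A tritium-labelled inhibitor was incubated with rat liver microsomes in the presence of NADPH for 4 h. Irreversible covalent binding was read as residual radioactivity bound to microsomal protein, expressed as pmol/mg protein.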

The species entered for assay [6] is Rattus norvegicus. The assay is described as follows: Concentration required for irreversible binding to rat liver microsomes in presence of NADPH with GSH. The assay is classed as functional. The procedure, abridged:
as §1

Where only a bound is given, the exact number is not on record here.

Take `COc1c(C(=O)O)nc(-c2ccc(Cl)cc2)[nH]c1=O`: the IC50 in assay [1] and in assay [2] was above 50 µM throughout.
Consider `COc1nc(-c2cccc(O)c2)nc(C(=O)O)c1O`, for which the IC50 in assay [1] and in assay [2] was above 50 µM each time.
In the case of `O=C(O)c1nc(-c2cccc(O)c2)nc(O)c1O`, the IC50 was 5.8 µM in assay [1]; above 50 µM in assay [3]; above 100 µM on DNA polymerase I; 0.6 µM in assay [2]; above 100 µM in assay [4].
In the case of `Cn1c(-c2cccc(O)c2)nc(C(=O)O)c(O)c1=O`, the IC50 in assay [1] is 6 µM; in assay [2], 1 µM.
For `COC(=O)c1nc(-c2ccc(Cl)cc2)[nH]c(=O)c1O`, in that order: above 100 µM and 30 µM.
On to `O=c1[nH]c(-c2cccc(O)c2)ncc1O`, for which the IC50 in assay [1] and in assay [2] was above 50 µM each time.
For the molecule `O=C(O)c1nc(-c2ccccc2)nc(O)c1O`, the Activity in the assay filed under Rattus norvegicus [5] and in the assay listed under Rattus norvegicus [6] was below 2 pmol/mg each time. The IC50 was above 50 µM in assay [3], above 100 µM on DNA polymerase I, 2.3 µM in assay [2] and above 100 µM in assay [4].
With `O=C(O)c1nc(-c2ccc(Cl)cc2)[nH]c(=O)c1O`, the IC50 in assay [1] was 29 µM; in assay [3], above 50 µM; against DNA polymerase I, above 100 µM; in assay [2], 1.4 µM; in assay [4], 23 µM.
On to `O=C(O)C(=O)/C=C(\O)c1ccccc1`, for which the Activity in the assay filed under Rattus norvegicus [5] and in the assay filed under Rattus norvegicus [6] was above 400 pmol/mg throughout.
In the case of `O=C(O)c1nc(-c2cccc(OCc3ccccc3)c2)[nH]c(=O)c1O`, the IC50 is 15 µM in assay [1]; above 50 µM in assay [3]; above 100 µM on DNA polymerase I; 1 µM in assay [2]; above 100 µM in assay [4].
